In ChEMBL document CHEMBL1177647, “Synthesis and characterization of novel phenylindoles as potential probes for imaging of β-amyloid plaques in the brain” (Bioorg Med Chem, 2010):

Columns and labels:
Intestine [1] = assay: Biodistribution in ddY mouse intestine at 0.2 to 0.4 uCi, iv after 2 mins; type: ADME, organism-based; conditions: in vivo
In short: (§1)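 Radiotracer (0.2–0.4 μCi) given as a single tail-vein injection of 100 μL saline containing 10 μL ethanol to normal ddY mice (5 weeks old, 25–30 g). Mice were sacrificed at set times after injection. Organs were excised and weighed, and radioactivity was counted in an automatic gamma counter.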

Heart [2] = assay: Biodistribution in ddY mouse heart at 0.2 to 0.4 uCi, iv after 10 mins; type: ADME, organism-based; conditions: in vivo; in short: as §1
Stomach [3] = assay: Biodistribution in ddY mouse stomach at 0.2 to 0.4 uCi, iv after 60 mins measured per gram of organ; type: ADME, organism-based; conditions: in vivo, 1 h; in short: as §1
Spleen [4] = assay: Biodistribution in ddY mouse spleen at 0.2 to 0.4 uCi, iv after 10 mins; type: ADME, organism-based; conditions: in vivo; in short: as §1
Spleen [5] = assay: Biodistribution in ddY mouse spleen at 0.2 to 0.4 uCi, iv after 2 mins; type: ADME, organism-based; conditions: in vivo; in short: as §1
Blood [6] = assay: Biodistribution in ddY mouse blood at 0.2 to 0.4 uCi, iv after 10 mins; type: ADME, organism-based; conditions: in vivo; in short: as §1
Liver [7] = assay: Biodistribution in ddY mouse liver at 0.2 to 0.4 uCi, iv after 60 mins; type: ADME, organism-based; conditions: in vivo, 1 h; in short: as §1
Intestine [8] = assay: Biodistribution in ddY mouse intestine at 0.2 to 0.4 uCi, iv after 10 mins; type: ADME, organism-based; conditions: in vivo; in short: as §1
Liver [9] = assay: Biodistribution in ddY mouse liver at 0.2 to 0.4 uCi, iv after 30 mins; type: ADME, organism-based; conditions: in vivo, 0.5 h; in short: as §1
Blood [10] = assay: Biodistribution in ddY mouse blood at 0.2 to 0.4 uCi, iv after 60 mins; type: ADME, organism-based; conditions: in vivo, 1 h; in short: as §1
Heart [11] = assay: Biodistribution in ddY mouse heart at 0.2 to 0.4 uCi, iv after 30 mins; type: ADME, organism-based; conditions: in vivo, 0.5 h; in short: as §1
Liver [12] = assay: Biodistribution in ddY mouse liver at 0.2 to 0.4 uCi, iv after 2 mins; type: ADME, organism-based; conditions: in vivo; in short: as §1
Pancreas [13] = assay: Biodistribution in ddY mouse pancreas at 0.2 to 0.4 uCi, iv after 2 mins; type: ADME, organism-based; conditions: in vivo; in short: as §1
Stomach [14] = assay: Biodistribution in ddY mouse stomach at 0.2 to 0.4 uCi, iv after 30 mins measured per gram of organ; type: ADME, organism-based; conditions: in vivo, 0.5 h; in short: as §1
Heart [15] = assay: Biodistribution in ddY mouse heart at 0.2 to 0.4 uCi, iv after 2 mins; type: ADME, organism-based; conditions: in vivo; in short: as §1
Pancreas [16] = assay: Biodistribution in ddY mouse pancreas at 0.2 to 0.4 uCi, iv after 60 mins; type: ADME, organism-based; conditions: in vivo, 1 h; in short: as §1
Intestine [17] = assay: Biodistribution in ddY mouse intestine at 0.2 to 0.4 uCi, iv after 30 mins; type: ADME, organism-based; conditions: in vivo, 0.5 h; in short: as §1
Kidney [18] = assay: Biodistribution in ddY mouse kidney at 0.2 to 0.4 uCi, iv after 2 mins; type: ADME, organism-based; conditions: in vivo; in short: as §1
Stomach [19] = assay: Biodistribution in ddY mouse stomach at 0.2 to 0.4 uCi, iv after 10 mins measured per gram of organ; type: ADME, organism-based; conditions: in vivo; in short: as §1
Kidney [20] = assay: Biodistribution in ddY mouse kidney at 0.2 to 0.4 uCi, iv after 60 mins; type: ADME, organism-based; conditions: in vivo, 1 h; in short: as §1
Brain [21] = assay: Biodistribution in ddY mouse brain at 0.2 to 0.4 uCi, iv after 2 mins; type: ADME, organism-based; conditions: in vivo; in short: as §1
Brain [22] = assay: Biodistribution in ddY mouse brain at 0.2 to 0.4 uCi, iv after 60 mins; type: ADME, organism-based; conditions: in vivo, 1 h; in short: as §1
Stomach [23] = assay: Biodistribution in ddY mouse stomach at 0.2 to 0.4 uCi, iv after 2 mins measured per gram of organ; type: ADME, organism-based; conditions: in vivo; in short: as §1
Spleen [24] = assay: Biodistribution in ddY mouse spleen at 0.2 to 0.4 uCi, iv after 60 mins; type: ADME, organism-based; conditions: in vivo, 1 h; in short: as §1
Pancreas [25] = assay: Biodistribution in ddY mouse pancreas at 0.2 to 0.4 uCi, iv after 30 mins; type: ADME, organism-based; conditions: in vivo, 0.5 h; in short: as §1
Brain [26] = assay: Biodistribution in ddY mouse brain at 0.2 to 0.4 uCi, iv after 10 mins; type: ADME, organism-based; conditions: in vivo; in short: as §1
Heart [27] = assay: Biodistribution in ddY mouse heart at 0.2 to 0.4 uCi, iv after 60 mins; type: ADME, organism-based; conditions: in vivo, 1 h; in short: as §1
Blood [28] = assay: Biodistribution in ddY mouse blood at 0.2 to 0.4 uCi, iv after 2 mins; type: ADME, organism-based; conditions: in vivo; in short: as §1
Intestine [29] = assay: Biodistribution in ddY mouse intestine at 0.2 to 0.4 uCi, iv after 60 mins; type: ADME, organism-based; conditions: in vivo, 1 h; in short: as §1
Spleen [30] = assay: Biodistribution in ddY mouse spleen at 0.2 to 0.4 uCi, iv after 30 mins; type: ADME, organism-based; conditions: in vivo, 0.5 h; in short: as §1
Kidney [31] = assay: Biodistribution in ddY mouse kidney at 0.2 to 0.4 uCi, iv after 10 mins; type: ADME, organism-based; conditions: in vivo; in short: as §1
Blood [32] = assay: Biodistribution in ddY mouse blood at 0.2 to 0.4 uCi, iv after 30 mins; type: ADME, organism-based; conditions: in vivo, 0.5 h; in short: as §1
Brain [33] = assay: Biodistribution in ddY mouse brain at 0.2 to 0.4 uCi, iv after 30 mins; type: ADME, organism-based; conditions: in vivo, 0.5 h; in short: as §1
Kidney [34] = assay: Biodistribution in ddY mouse kidney at 0.2 to 0.4 uCi, iv after 30 mins; type: ADME, organism-based; conditions: in vivo, 0.5 h; in short: as §1
Pancreas [35] = assay: Biodistribution in ddY mouse pancreas at 0.2 to 0.4 uCi, iv after 10 mins; type: ADME, organism-based; conditions: in vivo; in short: as §1
Liver [36] = assay: Biodistribution in ddY mouse liver at 0.2 to 0.4 uCi, iv after 10 mins; type: ADME, organism-based; conditions: in vivo; in short: as §1
[37] = Displacement of [125I]IMPY from amyloid beta42 by gamma counting
Brain [38] = assay: In vivo binding affinity to amyloid beta 42 in mouse brain by neuropathological staining; type: ADME, organism-based

| Structure (SMILES) | Drug uptake (Intestine [1]) [% ID/g] | Drug uptake (Heart [2]) [% ID/g] | Drug uptake (Stomach [3]) [%ID] | Drug uptake (Spleen [4]) [% ID/g] | Drug uptake (Spleen [5]) [% ID/g] | Drug uptake (Blood [6]) [% ID/g] | Drug uptake (Liver [7]) [% ID/g] | Drug uptake (Intestine [8]) [% ID/g] | Drug uptake (Liver [9]) [% ID/g] | Drug uptake (Blood [10]) [% ID/g] | Drug uptake (Heart [11]) [% ID/g] | Drug uptake (Liver [12]) [% ID/g] | Drug uptake (Pancreas [13]) [% ID/g] | Drug uptake (Stomach [14]) [%ID] | Drug uptake (Heart [15]) [% ID/g] | Drug uptake (Pancreas [16]) [% ID/g] | Drug uptake (Intestine [17]) [% ID/g] | Drug uptake (Kidney [18]) [% ID/g] | Drug uptake (Stomach [19]) [%ID] | Ki [37] [nM] | other results |
| --- | --- | --- | --- | --- | --- | --- | --- | --- | --- | --- | --- | --- | --- | --- | --- | --- | --- | --- | --- | --- | --- |
| OCCOc1ccc(-c2cc3cc([125I])ccc3[nH]2)cc1 | 1.97 | 5.84 | 1.62 | 7.09 | 7.56 | 1.6 | 8.17 | 5.76 | 13.42 | 0.8 | 2.97 | 17.69 | 5.55 | 2.11 | 12.91 | 2.22 | 11.32 | 11.93 | 1.97 |  | Drug uptake (Kidney [20]): 2.76 % ID/g; Drug uptake (Brain [21]): 2.13 % ID/g; Drug uptake (Brain [22]): 1.82 % ID/g; Drug uptake (Stomach [23]): 0.97 %ID; Drug uptake (Spleen [24]): 2.39 % ID/g; Drug uptake (Pancreas [25]): 3.57 % ID/g; Drug uptake (Brain [26]): 2.62 % ID/g; Drug uptake (Heart [27]): 1.36 % ID/g; Drug uptake (Blood [28]): 4.07 % ID/g; Drug uptake (Intestine [29]): 18.98 % ID/g; Drug uptake (Spleen [30]): 4.75 % ID/g; Drug uptake (Kidney [31]): 9.35 % ID/g; Drug uptake (Blood [32]): 1.26 % ID/g; Drug uptake (Brain [33]): 1.93 % ID/g; Drug uptake (Kidney [34]): 6.77 % ID/g; Drug uptake (Pancreas [35]): 5.59 % ID/g; Drug uptake (Liver [36]): 16.77 % ID/g |
| CN(C)c1ccc(-n2ccc3cc(I)ccc32)cc1 |  |  |  |  |  |  |  |  |  |  |  |  |  |  |  |  |  |  |  | > 10000 |  |
| CNc1ccc(-c2cc3cc([125I])ccc3[nH]2)cc1 | 0.97 | 3.59 | 1.68 | 19.67 | 7.83 | 1.71 | 15.89 | 3.57 | 23.07 | 0.8 | 2.96 | 22.85 | 2.31 | 2.55 | 5.68 | 1.27 | 8.54 | 5.53 | 1.34 |  | Drug uptake (Kidney [20]): 2.61 % ID/g; Drug uptake (Brain [21]): 1.1 % ID/g; Drug uptake (Brain [22]): 0.83 % ID/g; Drug uptake (Stomach [23]): 0.52 %ID; Drug uptake (Spleen [24]): 5.89 % ID/g; Drug uptake (Pancreas [25]): 2.12 % ID/g; Drug uptake (Brain [26]): 1.68 % ID/g; Drug uptake (Heart [27]): 1.88 % ID/g; Drug uptake (Blood [28]): 3.77 % ID/g; Drug uptake (Intestine [29]): 9.48 % ID/g; Drug uptake (Spleen [30]): 10.34 % ID/g; Drug uptake (Kidney [31]): 4.31 % ID/g; Drug uptake (Blood [32]): 1.36 % ID/g; Drug uptake (Brain [33]): 1.42 % ID/g; Drug uptake (Kidney [34]): 3.84 % ID/g; Drug uptake (Pancreas [35]): 2.87 % ID/g; Drug uptake (Liver [36]): 26.83 % ID/g |
| Oc1ccc(-c2cc3cc(I)ccc3[nH]2)cc1 |  |  |  |  |  |  |  |  |  |  |  |  |  |  |  |  |  |  |  | 32.9 |  |
| CN(C)c1ccc(-c2cc3cc(I)ccc3[nH]2)cc1 |  |  |  |  |  |  |  |  |  |  |  |  |  |  |  |  |  |  |  | 4.24 | Activity (Brain [38]): Not Active |
